Measured values gathered from unrelated publications.
Cell line: PC-3
Effect on: cell growth or viability

Compound	method	tested at	time	quantity	value
Cc1cc(C)cc(COc2cc3c(cc2OCc2cc(C)cc(C)c2)[C@H]2C[C@](O)(Cc4cn(CC5CC5)nn4)C[C@H](C)N2CC3)c1	MTT	–	–	IC50	0.302 µM
O=C(N/N=C/CN1CCCC1)Nc1cc2c(Nc3ccc(F)c(Cl)c3)ncnc2cc1O[C@H]1CCOC1	MTT	–	72 h	IC50	3.89 µM
COCCCOc1ccnc(COc2ccc(NC(=O)Nc3ccc(OC)cc3)cc2)c1C	MTT	–	72 h	IC50	47.2 µM
O=C(CN1C(=O)/C(=C/c2ccccc2O)SC1=S)Nc1ccccc1	MTT	10 µM	–	inhibition	36.2%
COc1cccc(NC(=O)C2CCCN(C(=O)c3cc(C(F)(F)F)cc(C(F)(F)F)c3)C2)c1 (stereo not drawn)	WST-1	100 µM	–	inhibition	0%
CC/C(=C(\c1ccccc1)c1ccc(OCCN(C)C)cc1)c1ccccc1	ATP luminescence	–	72 h	EC90	31 µM
O=C(CN1C(=O)/C(=C/c2ccccn2)SC1=S)Nc1ccccc1	MTT	10 µM	–	inhibition	30.5%
CSc1cccc(NC(=O)C2CCCN(C(=O)c3cccc(-c4ccco4)c3)C2)c1 (stereo not drawn)	WST-1	100 µM	–	inhibition	0%
O=C(N/N=C/c1cccn1CCCN1CCOCC1)Nc1cc2c(Nc3ccc(F)c(Cl)c3)ncnc2cc1O[C@H]1CCOC1	MTT	–	72 h	IC50	6.32 µM
COc1cccc(NC(=O)CN2C(=O)/C(=C/c3ccc(F)cc3)SC2=S)c1	MTT	10 µM	–	inhibition	13%
COc1ccc(C(=O)/C=C/c2ccc(Cl)c(Cl)c2)cc1S(N)(=O)=O	SRB	10 µM	–	inhibition	90%
COc1cc2ncnc(Nc3ccc(F)c(Cl)c3)c2cc1NC(=O)N/N=C/CN1CCCC1	MTT	–	72 h	IC50	2.55 µM
C=CCOc1cccc(NC(=O)C2CCCN(C(=O)c3cc(C(F)(F)F)cc(C(F)(F)F)c3)C2)c1 (stereo not drawn)	WST-1	100 µM	–	inhibition	0%
Cc1ncsc1-c1ccc(CNC(=O)[C@@H]2C[C@@H](O)CN2C(=O)[C@@H](NC(=O)CCCCCCCCCC(=O)N2CCN(CC[C@H](NC(=O)C3(N)CCN(c4ncnc5[nH]ccc45)CC3)c3ccc(Cl)cc3)CC2)C(C)(C)C)cc1	–	–	72 h	GI50	0.18 µM
COc1ccc(C(=O)/C=C/c2cccnc2)cc1S(N)(=O)=O	SRB	–	48 h	GI50	16.6 µM
CN1CCN(CCCn2cccc2/C=N/NC(=O)Nc2cc3c(Nc4ccc(F)c(Cl)c4)ncnc3cc2O[C@H]2CCOC2)CC1	MTT	–	72 h	IC50	2.06 µM
COc1ccc(-c2ccc(-c3ccc(C(=N)N)nc3)s2)cc1	–	–	–	GI50	1.68 µM

Compound	method	tested at	time	quantity	value
COc1cccc(NC(=O)CN2C(=O)/C(=C/c3ccco3)SC2=S)c1	MTT	10 µM	–	inhibition	8.63%
COc1ccc(C(=O)/C=C/c2cccc(Cl)c2)cc1S(N)(=O)=O	SRB	–	48 h	GI50	2.2 µM
COc1cc2c(c(OC)c1OC)-c1ccc(OC)c(=O)cc1[C@@H](NC(C)=O)CC2	MTT	10 µM	–	inhibition	58.6%
O=C(Nc1ccc(Cl)cn1)C1CCCN(C(=O)c2cc(C(F)(F)F)cc(C(F)(F)F)c2)C1 (stereo not drawn)	WST-1	100 µM	–	inhibition	0%
O=C(CN1C(=O)/C(=C/c2ccc(Cl)cc2Cl)SC1=S)Nc1ccccc1	MTT	10 µM	–	inhibition	19.2%
COc1ccc(C(=O)/C=C/c2c(F)cccc2Cl)cc1S(N)(=O)=O	SRB	–	48 h	GI50	4.7 µM
CC(C)(C)OC(=O)c1cccc(NC(=O)C2CCCN(C(=O)c3cc(C(F)(F)F)cc(C(F)(F)F)c3)C2)c1 (stereo not drawn)	WST-1	100 µM	–	inhibition	0%
COc1ccc(C(=O)/C=C/c2cccc(Br)c2)cc1S(N)(=O)=O	SRB	–	48 h	GI50	2 µM
O=C(CN1C(=O)/C(=C/c2cccc(Cl)c2)SC1=S)Nc1ccccc1	MTT	10 µM	–	inhibition	21%
O=C(c1ccccc1)c1cccc(NC(=O)C2CCCN(C(=O)c3cc(C(F)(F)F)cc(C(F)(F)F)c3)C2)c1 (stereo not drawn)	WST-1	100 µM	–	inhibition	0%
O=C(N/N=C/c1cccn1CCN1CCCCC1)Nc1cc2c(Nc3ccc(F)c(Cl)c3)ncnc2cc1O[C@H]1CCOC1	MTT	–	72 h	IC50	1.57 µM
COc1ccc(C(=O)/C=C/c2ccc3ccccc3c2)cc1S(N)(=O)=O	SRB	–	48 h	GI50	1.8 µM
COc1ccc(-c2ccc(-c3ccc(C(=N)N)nc3)s2)cc1Cl	–	–	–	GI50	1.78 µM
COc1cccc(NC(=O)CN2C(=O)/C(=C/c3ccccc3)SC2=S)c1	MTT	10 µM	–	inhibition	17.8%
COc1cc2ncnc(Nc3ccc(F)c(Cl)c3)c2cc1NC(=O)N/N=C/c1cccn1CCN1CCN(C)CC1	MTT	–	72 h	IC50	2.08 µM
COc1ccccc1/C=C/C(=O)c1ccc(OC)c(S(N)(=O)=O)c1	SRB	–	48 h	GI50	4.8 µM
